Measurements published in ChEMBL document CHEMBL1821673, “Development of β-amino alcohol derivatives that inhibit Toll-like receptor 4 mediated inflammatory response as potential antiseptics” (J Med Chem, 2011).
Activity calls are given as the source filed them. No cut-off for these calls is given here.

Columns and labels:
Toll-like receptor 4 [1] = target: T1, Toll-like receptor 4 (Mus musculus, UniProt Q9QUK6); assay: Inhibition of LPS-induced TLR4 activation in mouse RAW264.7 cells assessed as reduction in NO production after 18 to 24 hrs; assay type: cell-based
T1 sequence (Q9QUK6 whole entry): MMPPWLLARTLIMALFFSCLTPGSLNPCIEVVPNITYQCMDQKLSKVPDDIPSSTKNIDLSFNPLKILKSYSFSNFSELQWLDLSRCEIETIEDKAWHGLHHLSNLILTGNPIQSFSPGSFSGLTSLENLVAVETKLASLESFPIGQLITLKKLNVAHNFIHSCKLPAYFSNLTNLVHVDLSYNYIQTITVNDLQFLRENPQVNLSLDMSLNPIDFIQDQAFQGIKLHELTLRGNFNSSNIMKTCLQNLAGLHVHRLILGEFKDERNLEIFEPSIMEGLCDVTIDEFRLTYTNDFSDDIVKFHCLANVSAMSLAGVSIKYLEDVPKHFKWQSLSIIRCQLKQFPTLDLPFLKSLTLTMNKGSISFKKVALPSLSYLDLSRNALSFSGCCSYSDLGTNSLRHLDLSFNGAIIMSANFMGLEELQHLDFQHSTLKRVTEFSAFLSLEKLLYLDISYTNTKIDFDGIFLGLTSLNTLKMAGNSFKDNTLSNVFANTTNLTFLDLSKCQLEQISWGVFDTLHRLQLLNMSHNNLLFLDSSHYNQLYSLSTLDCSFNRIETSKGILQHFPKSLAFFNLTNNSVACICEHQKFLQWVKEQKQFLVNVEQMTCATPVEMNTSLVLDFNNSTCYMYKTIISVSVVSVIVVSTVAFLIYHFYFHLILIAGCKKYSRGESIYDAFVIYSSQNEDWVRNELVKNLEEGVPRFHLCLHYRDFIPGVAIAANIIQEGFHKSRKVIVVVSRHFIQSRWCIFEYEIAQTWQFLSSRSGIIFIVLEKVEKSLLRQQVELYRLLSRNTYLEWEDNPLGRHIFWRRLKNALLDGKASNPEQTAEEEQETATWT
Summary of the method: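 RAW264.7 cells, 100,000 per well, grown 24 h in RPMI with 10% FBS, then switched to unsupplemented RPMI. LPS and compound added together, 18–24 h at 37 °C. Medium nitrite measured with 2,3-diaminonaphthalene (ex 365/em 450 nm) against a nitrite standard curve. Quadruplicate; IC50 by a modified Kou-type method.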

Toll-like receptor 4 [2] = target: T2, Toll-like receptor 4 (Homo sapiens, UniProt O00206); assay: Inhibition of LPS-induced TLR4 activation in human whole blood assessed as inhibition of IL-6 release preincubated for 5 to 10 mins
T2 sequence (O00206 whole entry): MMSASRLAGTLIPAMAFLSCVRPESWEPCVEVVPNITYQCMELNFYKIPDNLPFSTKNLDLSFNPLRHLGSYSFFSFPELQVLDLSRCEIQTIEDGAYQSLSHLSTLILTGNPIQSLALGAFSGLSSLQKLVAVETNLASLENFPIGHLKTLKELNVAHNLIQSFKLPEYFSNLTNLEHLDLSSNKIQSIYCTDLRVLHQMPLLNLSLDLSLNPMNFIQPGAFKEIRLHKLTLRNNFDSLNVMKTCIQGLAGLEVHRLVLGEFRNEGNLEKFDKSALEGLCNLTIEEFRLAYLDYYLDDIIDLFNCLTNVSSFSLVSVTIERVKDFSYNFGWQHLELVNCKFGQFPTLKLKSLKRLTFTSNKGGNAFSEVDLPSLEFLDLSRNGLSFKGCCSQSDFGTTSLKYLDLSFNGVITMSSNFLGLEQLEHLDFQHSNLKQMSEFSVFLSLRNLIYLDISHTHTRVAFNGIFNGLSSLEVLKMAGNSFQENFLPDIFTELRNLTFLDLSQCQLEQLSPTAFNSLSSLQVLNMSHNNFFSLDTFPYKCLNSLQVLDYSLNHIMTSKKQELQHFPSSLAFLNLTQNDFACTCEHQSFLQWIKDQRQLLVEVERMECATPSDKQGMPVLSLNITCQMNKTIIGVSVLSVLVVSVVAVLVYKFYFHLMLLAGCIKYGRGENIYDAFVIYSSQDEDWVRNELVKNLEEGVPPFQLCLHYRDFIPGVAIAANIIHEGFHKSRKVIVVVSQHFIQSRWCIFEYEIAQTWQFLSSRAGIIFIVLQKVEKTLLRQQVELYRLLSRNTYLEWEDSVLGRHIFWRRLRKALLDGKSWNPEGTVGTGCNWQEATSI
Summary of the method: (§1)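 Fresh human blood anticoagulated with lepirudin, preincubated with compound 5–10 min at 37 °C, then stimulated with 100 ng/mL ultrapure E. coli 0111:B4 LPS, rotating 2 h at 37 °C. Stopped with EDTA 10 mM final; plasma TNF-α, IL-8 and IL-6 measured by singleplex Bio-plex, expressed as % of LPS without inhibitor. n = 3 or 9, paired two-sided t-test.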

Toll-like receptor 4 [3] = target: T2, Toll-like receptor 4; assay: Inhibition of LPS-induced TLR4 activation in human whole blood assessed as inhibition of TNFalpha release at 250 uM preincubated for 5 to 10 mins; summary of the method: as §1
Toll-like receptor 4 [4] = target: T2, Toll-like receptor 4; assay: Inhibition of LPS-induced TLR4 activation in human whole blood assessed as inhibition of IL-8 release at 500 uM preincubated for 5 to 10 mins; summary of the method: as §1
Toll-like receptor 4 [5] = target: T2, Toll-like receptor 4; assay: Inhibition of LPS-induced TLR4 activation in human whole blood assessed as inhibition of TNFalpha release at 500 uM preincubated for 5 to 10 mins; summary of the method: as §1
Toll-like receptor 4 [6] = target: T2, Toll-like receptor 4; assay: Inhibition of LPS-induced TLR4 activation in human whole blood assessed as inhibition of IL-6 release at 250 uM preincubated for 5 to 10 mins; summary of the method: as §1
Toll-like receptor 4 [7] = target: T2, Toll-like receptor 4; assay: Inhibition of LPS-induced TLR4 activation in human whole blood assessed as reduction in plasma IL-8 level at 250 uM preincubated for 5 to 10 mins; summary of the method: as §1
MDCK = assay: Permeability across apical to basolateral side of MDCK cells expressing MDR1 at 5 uM; assay type: ADME, cell-based, Canis lupus familiaris; details: dog
Summary of the method: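 MDR1-MDCK monolayer; transport measured in apical-to-basolateral and basolateral-to-apical directions at 5 µM.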

Liver microsomes = assay: Intrinsic clearance in human liver microsomes at 1 uM after 60 mins by LC-MS/MS analysis; assay type: ADME, Microsome; details: 1 h
Summary of the method: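 1 µM in <0.25% DMSO, 37 °C, human liver microsomes 0.5 mg/mL protein, started with cofactors. Time points 0, 10, 20, 30 and 60 min; NADPH addition confirmed by fluorimetry. LC-MS/MS peak-area ratio to internal standard; CLint = k/P.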

Liver [8] = assay: Intrinsic clearance in human liver S9 fractions at 1 uM after 60 mins by LC-MS/MS analysis; assay type: ADME, subcellular, S9 fraction; details: s9, 1 h
Summary of the method: (§2)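 1 µM in <0.25% DMSO, 37 °C, pooled rat or human S9 at 1 mg/mL, with 1 mM each of NADPH, UDPGA, PAPS and GSH. Sampled at 0, 10, 20, 30 and 60 min; peak-area ratio to internal standard by LC-MS/MS without a standard curve. CLint = k/P.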

Liver [9] = assay: Intrinsic clearance in rat liver S9 fractions at 1 uM after 60 mins by LC-MS/MS analysis; assay type: ADME, subcellular, S9 fraction; details: s9, 1 h; summary of the method: as §2
Cytochrome P450 2C9 = Cytochrome P450 2C9 (Homo sapiens, UniProt P11712); assay: Inhibition of CYP2C9 in human liver microsomes using diclofenac as probe; assay type: ADME, Microsome
Sequence of Cytochrome P450 2C9 (P11712 whole entry): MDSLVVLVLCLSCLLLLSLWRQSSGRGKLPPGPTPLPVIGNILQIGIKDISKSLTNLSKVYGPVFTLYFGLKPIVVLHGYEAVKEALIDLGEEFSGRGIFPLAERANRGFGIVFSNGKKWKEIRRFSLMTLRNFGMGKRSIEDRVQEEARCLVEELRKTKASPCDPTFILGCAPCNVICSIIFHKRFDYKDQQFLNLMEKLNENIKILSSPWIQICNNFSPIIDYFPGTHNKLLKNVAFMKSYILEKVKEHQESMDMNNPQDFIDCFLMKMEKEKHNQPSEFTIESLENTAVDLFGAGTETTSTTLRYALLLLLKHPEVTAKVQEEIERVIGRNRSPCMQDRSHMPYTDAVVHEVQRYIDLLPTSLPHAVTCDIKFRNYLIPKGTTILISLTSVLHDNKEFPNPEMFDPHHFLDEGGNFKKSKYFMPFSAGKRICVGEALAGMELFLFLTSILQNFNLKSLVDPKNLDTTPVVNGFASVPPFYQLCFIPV

Cytochrome P450 2C19 = Cytochrome P450 2C19 (Homo sapiens, UniProt P33261); assay: Inhibition of CYP2C19 in human liver microsomes using S-mephenytoin as probe; assay type: ADME, Microsome
Cytochrome P450 2D6 = Cytochrome P450 2D6 (Homo sapiens, UniProt P10635); assay: Inhibition of CYP2D6 in human liver microsomes using bufuralol as probe; assay type: ADME, Microsome
[10] = target: RAC-alpha serine/threonine-protein kinase (Homo sapiens) (UniProt P31749); assay: Inhibition of AKT1 at 28 uM by luciferase fragment complementation assay
[11] = target: Discoidin domain-containing receptor 2 (Homo sapiens) (UniProt Q16832); assay: Inhibition of DDR2 at 28 uM by luciferase fragment complementation assay
Sequence of Discoidin domain-containing receptor 2 (Homo sapiens) (Q16832 whole entry, the tested form may be a part): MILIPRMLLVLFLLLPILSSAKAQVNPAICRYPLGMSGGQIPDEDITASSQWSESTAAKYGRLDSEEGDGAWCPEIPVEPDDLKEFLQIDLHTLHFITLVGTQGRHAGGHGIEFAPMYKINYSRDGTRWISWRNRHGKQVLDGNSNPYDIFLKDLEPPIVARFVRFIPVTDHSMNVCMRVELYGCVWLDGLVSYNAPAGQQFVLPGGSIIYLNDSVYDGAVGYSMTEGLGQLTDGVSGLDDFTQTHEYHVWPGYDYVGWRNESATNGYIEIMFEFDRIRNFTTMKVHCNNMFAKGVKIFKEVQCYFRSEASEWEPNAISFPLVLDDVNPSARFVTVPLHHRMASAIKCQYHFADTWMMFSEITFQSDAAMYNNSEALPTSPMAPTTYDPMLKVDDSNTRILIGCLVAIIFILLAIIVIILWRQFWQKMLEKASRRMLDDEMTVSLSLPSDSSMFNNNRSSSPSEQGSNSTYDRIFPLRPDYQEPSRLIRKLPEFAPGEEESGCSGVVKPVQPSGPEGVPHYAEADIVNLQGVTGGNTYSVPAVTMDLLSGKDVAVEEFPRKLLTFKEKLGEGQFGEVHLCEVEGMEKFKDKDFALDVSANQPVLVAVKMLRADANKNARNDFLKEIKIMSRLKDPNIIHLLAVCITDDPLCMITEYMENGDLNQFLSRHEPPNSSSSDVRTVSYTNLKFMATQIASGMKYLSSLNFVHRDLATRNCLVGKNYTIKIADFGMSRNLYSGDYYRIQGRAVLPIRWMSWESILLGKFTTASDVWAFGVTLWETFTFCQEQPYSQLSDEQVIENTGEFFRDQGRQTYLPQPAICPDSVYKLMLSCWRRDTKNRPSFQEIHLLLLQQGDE

[12] = target: Serine/threonine-protein kinase PAK 1 (Homo sapiens) (UniProt Q13153); assay: Inhibition of PAK1 at 28 uM by luciferase fragment complementation assay
Sequence of Serine/threonine-protein kinase PAK 1 (Homo sapiens) (Q13153 whole entry, the tested form may be a part): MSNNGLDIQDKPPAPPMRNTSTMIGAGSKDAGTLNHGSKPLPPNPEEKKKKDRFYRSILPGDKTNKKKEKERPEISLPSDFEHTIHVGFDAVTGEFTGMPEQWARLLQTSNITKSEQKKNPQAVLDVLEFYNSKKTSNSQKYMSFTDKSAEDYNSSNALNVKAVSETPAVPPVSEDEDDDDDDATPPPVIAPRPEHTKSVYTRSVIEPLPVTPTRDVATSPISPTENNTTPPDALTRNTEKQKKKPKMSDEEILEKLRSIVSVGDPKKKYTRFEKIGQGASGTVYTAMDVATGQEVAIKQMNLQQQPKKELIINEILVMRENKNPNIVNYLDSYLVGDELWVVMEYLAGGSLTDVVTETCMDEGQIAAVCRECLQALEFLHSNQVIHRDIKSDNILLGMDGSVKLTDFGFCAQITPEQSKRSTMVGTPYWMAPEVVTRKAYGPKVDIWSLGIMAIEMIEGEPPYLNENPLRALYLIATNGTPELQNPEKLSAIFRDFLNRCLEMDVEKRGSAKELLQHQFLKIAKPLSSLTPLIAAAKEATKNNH

[13] = target: Platelet-derived growth factor receptor beta (Homo sapiens) (UniProt P09619); assay: Inhibition of PDGFRB at 28 uM by luciferase fragment complementation assay
Sequence of Platelet-derived growth factor receptor beta (Homo sapiens) (P09619 whole entry, the tested form may be a part): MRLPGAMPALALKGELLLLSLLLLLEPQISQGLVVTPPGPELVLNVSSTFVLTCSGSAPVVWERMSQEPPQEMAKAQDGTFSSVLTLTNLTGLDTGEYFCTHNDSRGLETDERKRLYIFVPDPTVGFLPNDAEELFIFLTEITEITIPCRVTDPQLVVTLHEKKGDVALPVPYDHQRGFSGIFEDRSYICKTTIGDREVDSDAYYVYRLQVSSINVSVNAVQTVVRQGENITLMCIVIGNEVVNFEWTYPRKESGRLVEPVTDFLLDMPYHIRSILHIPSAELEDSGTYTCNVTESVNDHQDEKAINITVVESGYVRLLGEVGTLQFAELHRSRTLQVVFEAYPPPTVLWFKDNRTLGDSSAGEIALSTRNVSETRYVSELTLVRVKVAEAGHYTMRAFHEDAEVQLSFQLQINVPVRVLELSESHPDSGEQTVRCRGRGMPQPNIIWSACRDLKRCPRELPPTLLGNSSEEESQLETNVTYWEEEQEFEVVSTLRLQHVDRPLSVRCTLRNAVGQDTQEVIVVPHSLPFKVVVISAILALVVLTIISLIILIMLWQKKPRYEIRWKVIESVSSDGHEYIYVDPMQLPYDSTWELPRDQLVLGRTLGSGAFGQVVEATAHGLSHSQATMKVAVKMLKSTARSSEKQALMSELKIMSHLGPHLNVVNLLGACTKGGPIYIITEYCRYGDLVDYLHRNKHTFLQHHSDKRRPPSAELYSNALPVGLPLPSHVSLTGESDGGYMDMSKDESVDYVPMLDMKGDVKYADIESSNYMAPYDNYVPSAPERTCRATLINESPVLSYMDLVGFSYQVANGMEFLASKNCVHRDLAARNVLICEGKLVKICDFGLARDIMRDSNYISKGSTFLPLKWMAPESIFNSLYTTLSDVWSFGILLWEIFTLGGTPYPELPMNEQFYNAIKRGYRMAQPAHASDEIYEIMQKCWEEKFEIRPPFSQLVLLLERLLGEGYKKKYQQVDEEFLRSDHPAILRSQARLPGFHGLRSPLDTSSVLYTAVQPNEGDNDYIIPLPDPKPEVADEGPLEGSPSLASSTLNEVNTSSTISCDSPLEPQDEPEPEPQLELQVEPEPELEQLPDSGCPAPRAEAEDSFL

[14] = target: Serine/threonine-protein kinase pim-1 (Homo sapiens) (UniProt P11309); assay: Inhibition of PIM1 at 28 uM by luciferase fragment complementation assay
Sequence of Serine/threonine-protein kinase pim-1 (Homo sapiens) (P11309 whole entry, looked up, the tested form may be a part): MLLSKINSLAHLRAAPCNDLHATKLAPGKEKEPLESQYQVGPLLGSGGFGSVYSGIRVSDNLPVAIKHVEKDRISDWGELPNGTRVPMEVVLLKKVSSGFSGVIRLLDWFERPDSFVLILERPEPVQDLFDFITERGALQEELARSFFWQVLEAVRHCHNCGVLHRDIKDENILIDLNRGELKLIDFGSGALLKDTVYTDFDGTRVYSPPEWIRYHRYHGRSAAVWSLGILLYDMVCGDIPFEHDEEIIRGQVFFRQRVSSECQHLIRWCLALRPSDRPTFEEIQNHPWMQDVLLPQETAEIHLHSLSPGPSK

[15] = target: Protein kinase C gamma type (Homo sapiens) (UniProt P05129); assay: Inhibition of PKCgamma at 28 uM by luciferase fragment complementation assay
[16] = target: Proto-oncogene tyrosine-protein kinase Src (Homo sapiens) (UniProt P12931); assay: Inhibition of SRC at 28 uM by luciferase fragment complementation assay
Sequence of Proto-oncogene tyrosine-protein kinase Src (Homo sapiens) (P12931 2-536 limits assumed): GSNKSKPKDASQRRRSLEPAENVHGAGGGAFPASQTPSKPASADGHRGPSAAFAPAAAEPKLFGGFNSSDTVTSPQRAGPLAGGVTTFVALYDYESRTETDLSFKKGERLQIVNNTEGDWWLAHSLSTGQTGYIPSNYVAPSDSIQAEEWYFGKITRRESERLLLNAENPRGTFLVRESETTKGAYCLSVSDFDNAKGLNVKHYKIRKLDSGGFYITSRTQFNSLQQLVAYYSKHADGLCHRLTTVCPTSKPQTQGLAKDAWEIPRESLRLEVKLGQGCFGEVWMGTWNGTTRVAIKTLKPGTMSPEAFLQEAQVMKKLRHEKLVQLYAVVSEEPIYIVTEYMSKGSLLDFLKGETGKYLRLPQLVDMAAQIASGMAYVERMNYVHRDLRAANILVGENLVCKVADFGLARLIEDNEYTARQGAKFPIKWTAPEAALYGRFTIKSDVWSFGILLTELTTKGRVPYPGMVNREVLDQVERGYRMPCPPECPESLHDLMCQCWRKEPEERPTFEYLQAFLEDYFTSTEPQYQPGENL

Blood = assay: Cytotoxicity against human whole blood assessed as hemolysis at 1 mM; assay type: tissue-based; details: 1000 µM
Summary of the method: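 Human whole blood anticoagulated with lepirudin, exposed to compound at up to 1 mM; hemolysis checked.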

For `CCOc1ccc(OCC(O)CN(C)Cc2c(C)nn(Cc3ccccc3Cl)c2C)cc1` (racemic), the IC50 (Toll-like receptor 4 [1]) was 27.8 µM, the IC50 (Toll-like receptor 4 [2]) was 318 µM and the inhibition (Toll-like receptor 4 [2]) was “Dose-dependent effect”. For the same compound, the inhibition (Toll-like receptor 4 [3]) was “Active”, the inhibition (Toll-like receptor 4 [4]) was “Active” and the inhibition (Toll-like receptor 4 [5]) was “Active”. The inhibition (Toll-like receptor 4 [6]) was “inactive”, the inhibition (Toll-like receptor 4 [7]) was 65% and the permeability (MDCK) was “permeable”. The CL (Liver microsomes) was over 700 µL/min/mg, the CL (Liver [8]) was 300 µL/min/mg and the CL (Liver [9]) was over 350 µL/min/mg. The IC50 (Cytochrome P450 2C9) was 43 µM, the IC50 (Cytochrome P450 2C19) was 20 µM and the IC50 (Cytochrome P450 2D6) was 32 µM. The inhibition [10] was at most 27%, the inhibition [11] was at most 27% and the inhibition [12] was at most 27%. It also gave an inhibition [13] of at most 27%, an inhibition [14] of at most 27% and an inhibition [15] of at most 27%. For the same compound, the inhibition [16] was at most 27% and the Activity (Blood) was “Non-toxic”.
